These results are taken from ChEMBL document CHEMBL5356993, “Novel pyrazolo[3,4-d]pyrimidine derivatives: design, synthesis, anticancer evaluation, VEGFR-2 inhibition, and antiangiogenic activity” (RSC Med Chem, 2023).

One assay concerns HT-29. As to the kind of experiment: Antiproliferative activity against human HT-29 cells assessed as cell growth inhibition at 10 uM incubated for 48 hrs by SRB assay relative to control. In kind it is functional. The conditions noted are these: read-out: GI. The essentials:
(§1)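 Cells plated in 96-well plates at […] cells/well and preincubated 24 h at 37 °C, 5% CO2. Time-zero plates were TCA-fixed. Compound was diluted in medium with 50 µg/mL gentamicin and cells exposed for 48 h. Adherent cells fixed with 10% final TCA; suspension cells with 16% final TCA. Plates stained with 0.4% SRB in 1% acetic acid, dye solubilized in 10 mM Trizma, absorbance read at 515 nm. Percent growth calculated against time-zero and control.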
For orientation: In SRB staining, fixed cells bind dye roughly in proportion to their protein.
Take `Cc1nc2c(cnn2-c2ccccc2)c(=O)n1-c1ccc(NC(=O)c2ccc(Cl)cc2)cc1`: the inhibition of growth at 10 µM worked out at 28%.

For another assay, the system named is NCI-H322M. As to the kind of experiment: Antiproliferative activity against human NCI-H322M cells assessed as cell growth inhibition at 10 uM incubated for 48 hrs by SRB assay relative to control. It counts as functional. The following applies: read-out: GI.
As for `Cc1nc2c(cnn2-c2ccccc2)c(=O)n1-c1ccc(NC(=O)c2ccc(Cl)cc2)cc1`, the inhibition of growth at 10 µM was less than 15%.

Another assay concerns MOLT-4. As to the kind of experiment: Antiproliferative activity against human MOLT-4 cells assessed as cell growth inhibition at 10 uM incubated for 48 hrs by SRB assay relative to control. In kind it is functional. The conditions noted are these: read-out: GI.
For the molecule `Cc1nc2c(cnn2-c2ccccc2)c(=O)n1-c1ccc(NC(=O)c2ccc(Cl)cc2)cc1`, the inhibition of growth at 10 µM was found to be 30.7%.

The next assay has as its system HOP-92. The assay is described as follows: Antiproliferative activity against human HOP-92 cells assessed as cell growth inhibition at 10 uM incubated for 48 hrs by SRB assay relative to control. It counts as functional. The conditions noted are these: read-out: GI. The essentials: as §1
In the case of `Cc1nc2c(cnn2-c2ccccc2)c(=O)n1-c1ccc(NC(=O)c2ccc(Cl)cc2)cc1`, the inhibition of growth at 10 µM was found to be 37.8%.

In the next assay the test system is PC-3. The assay is described as follows: Antiproliferative activity against human PC-3 cells assessed as cell growth inhibition at 10 uM incubated for 48 hrs by SRB assay relative to control. The following applies: read-out: GI. In kind it is functional.
In the case of `Cc1nc2c(cnn2-c2ccccc2)c(=O)n1-c1ccc(NC(=O)c2ccc(Cl)cc2)cc1`, the inhibition of growth at 10 µM was 36.7%.

The next assay has as its system KM12. The assay is described as follows: Antiproliferative activity against human KM12 cells assessed as cell growth inhibition at 10 uM incubated for 48 hrs by SRB assay relative to control. It counts as functional. The following applies: read-out: GI. Put shortly: as §1
Regarding `Cc1nc2c(cnn2-c2ccccc2)c(=O)n1-c1ccc(NC(=O)c2ccc(Cl)cc2)cc1`, the inhibition of growth at 10 µM turned out to be 19.2%.

The subject of the next assay is OVCAR-5. As to the kind of experiment: Antiproliferative activity against human OVCAR-5 cells assessed as cell growth inhibition at 10 uM incubated for 48 hrs by SRB assay relative to control. In kind it is functional. The following applies: read-out: GI. The essentials:
as §1
For `Cc1nc2c(cnn2-c2ccccc2)c(=O)n1-c1ccc(NC(=O)c2ccc(Cl)cc2)cc1`, the inhibition of growth at 10 µM was less than 15%.

The subject of another assay is COLO 205. The assay is described as follows: Antiproliferative activity against human COLO 205 cells assessed as cell growth inhibition at 10 uM incubated for 48 hrs by SRB assay relative to control. The conditions noted are these: read-out: GI. In kind it is functional.
As for `Cc1nc2c(cnn2-c2ccccc2)c(=O)n1-c1ccc(NC(=O)c2ccc(Cl)cc2)cc1`, the inhibition of growth at 10 µM amounted to 18.8%.

The subject of another assay is SNB-19. As to the kind of experiment: Antiproliferative activity against human SNB-19 cells assessed as cell growth inhibition at 10 uM incubated for 48 hrs by SRB assay relative to control. It counts as functional. The following applies: read-out: GI. Put shortly:
(§2)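 Cells pre-incubated 24 h at 37°C, 5% CO2, then exposed to compound (DMSO stock diluted in medium with 50 µg/mL gentamicin) for 48 h. Adherent cells fixed with cold TCA (final 10%, 60 min, 4°C); suspension cells fixed with 16% TCA final. Stained with 0.4% SRB in 1% acetic acid for 10 min, dye solubilized in 10 mM Trizma base, absorbance read at 515 nm. Growth calculated against time-zero and untreated control plates.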
On to `Cc1nc2c(cnn2-c2ccccc2)c(=O)n1-c1ccc(NC(=O)c2ccc(Cl)cc2)cc1`, for which the inhibition of growth at 10 µM is 16.3%.

A further assay relates to OVCAR-8. The assay is described as follows: Antiproliferative activity against human OVCAR-8 cells assessed as cell growth inhibition at 10 uM incubated for 48 hrs by SRB assay relative to control. In kind it is functional. The conditions noted are these: read-out: GI.
In the case of `Cc1nc2c(cnn2-c2ccccc2)c(=O)n1-c1ccc(NC(=O)c2ccc(Cl)cc2)cc1`, the inhibition of growth at 10 µM was 43.4%.

A further assay deals with SNB-75. The assay is described as follows: Antiproliferative activity against human SNB-75 cells assessed as cell growth inhibition at 10 uM incubated for 48 hrs by SRB assay relative to control. In kind it is functional. The conditions noted are these: read-out: GI. The essentials:
as §2
As to `Cc1nc2c(cnn2-c2ccccc2)c(=O)n1-c1ccc(NC(=O)c2ccc(Cl)cc2)cc1`, the inhibition of growth at 10 µM was determined as 27.5%.

The test system of the next assay is RPMI-8226. The assay is described as follows: Antiproliferative activity against human RPMI-8226 cells assessed as cell growth inhibition at 10 uM incubated for 48 hrs by SRB assay relative to control. In kind it is functional. The following applies: read-out: GI.
Consider `Cc1nc2c(cnn2-c2ccccc2)c(=O)n1-c1ccc(NC(=O)c2ccc(Cl)cc2)cc1`, for which the inhibition of growth at 10 µM was 52.9%.

The subject of a further assay is MCF7. The assay is described as follows: Antiproliferative activity against human MCF7 cells assessed as cell growth inhibition at 10 uM incubated for 48 hrs by SRB assay relative to control. In kind it is functional. The conditions noted are these: read-out: GI.
Consider `Cc1nc2c(cnn2-c2ccccc2)c(=O)n1-c1ccc(NC(=O)c2ccc(Cl)cc2)cc1`, for which the inhibition of growth at 10 µM came to 46.8%.

The next assay relates to NCI/ADR-RES. The assay is described as follows: Antiproliferative activity against human NCI-ADR-RES cells assessed as cell growth inhibition at 10 uM incubated for 48 hrs by SRB assay relative to control. It counts as functional. The conditions noted are these: read-out: GI.
As to `Cc1nc2c(cnn2-c2ccccc2)c(=O)n1-c1ccc(NC(=O)c2ccc(Cl)cc2)cc1`, the inhibition of growth at 10 µM was 44.5%.

The subject of the next assay is NCI-H226. The assay is described as follows: Antiproliferative activity against human NCI-H226 cells assessed as cell growth inhibition at 10 uM incubated for 48 hrs by SRB assay relative to control. It counts as functional. The conditions noted are these: read-out: GI. The essentials:
as §1
Take `Cc1nc2c(cnn2-c2ccccc2)c(=O)n1-c1ccc(NC(=O)c2ccc(Cl)cc2)cc1`: the inhibition of growth at 10 µM was 49.1%.

In the next assay the test system is DU-145. As to the kind of experiment: Antiproliferative activity against human DU-145 cells assessed as cell growth inhibition at 10 uM incubated for 48 hrs by SRB assay relative to control. It counts as functional. The following applies: read-out: GI.
In the case of `Cc1nc2c(cnn2-c2ccccc2)c(=O)n1-c1ccc(NC(=O)c2ccc(Cl)cc2)cc1`, the inhibition of growth at 10 µM came to 17.8%.

The next assay has as its system SF-268. The assay is described as follows: Antiproliferative activity against human SF-268 cells assessed as cell growth inhibition at 10 uM incubated for 48 hrs by SRB assay relative to control. In kind it is functional. The conditions noted are these: read-out: GI.
Take `Cc1nc2c(cnn2-c2ccccc2)c(=O)n1-c1ccc(NC(=O)c2ccc(Cl)cc2)cc1`: the inhibition of growth at 10 µM is less than 15%.
